The source of these data is paper PMC9283305 (Nitric oxide : biology and chemistry, 2022).

Where two headings read alike, the source gives them in different places.

The conditions of test [1]: cited from earlier work.
Test [2] deals with T1, Wild-type Cygb (Homo sapiens, UniProt Q8WWM9). As to the kind of experiment: UV-Vis difference spectroscopy titration of ferric cytoglobin. The test is classed as binding. The settings on record: SD, n = 3.
The target of test [3] is T2, H81A (Homo sapiens, UniProt Q8WWM9, H81A). Described as above. The test is classed as binding. Particulars: SD, n = 3.
For test [4], the target named is T3, H81Q (Homo sapiens, UniProt Q8WWM9, H81Q). The description is as above. Particulars: SD, n = 3. The test is classed as binding.
In test [5] the target is T4, H81L (Homo sapiens, UniProt Q8WWM9, H81L). The test is described as above. It counts as binding. The settings on record: SD, n = 3.
The target in test [6] is T5, H81W (Homo sapiens, UniProt Q8WWM9, H81W). Described as above. It counts as binding. The settings on record: SD, n = 3.
In test [7] the target is T6, K116E (Homo sapiens, UniProt Q8WWM9, K116E). The description is as above. The test is classed as binding. Particulars: SD, n = 3.
The target in test [8] is T2, H81A. Put plainly: UV-Vis difference spectroscopy titration of ferric cytoglobin. The settings on record: SD, n = 3. It counts as binding. The gist of the method:
(§1)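 Sodium oleate stocks (50 mM in water, −20 °C) were diluted in buffer before use. Ferric globin (5–15 μM) in 100 mM sodium phosphate, pH 7.4, 25 °C was titrated with 200 μM–5 mM stocks to about 60–1500 μM oleate. The max–min difference-spectrum amplitude was plotted against oleate, and KD came from a 1:1 quadratic fit. At least triplicate, with ≥2 protein batches; mean ± SD.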
The source holds these as a separate data set.

Test [9] has as its target T3, H81Q. The test is described as above. The settings on record: SD, n = 3. The test is classed as binding. The gist of the method: as §1
This is another data set of the same source.

Test [10] deals with T4, H81L. Described as above. It counts as binding. Particulars: SD, n = 3. The gist of the method:
as §1
This is another data set of the same source.

Test [11] deals with T5, H81W. The test is described as above. Particulars: SD, n = 3. The test is classed as binding. Summed up: as §1
This is another data set of the same source.

In another test the target is R84E (Homo sapiens, UniProt Q8WWM9, R84E). The description is as above. It counts as binding. The settings on record: SD, n = 3. Summed up: as §1
A further test deals with T91D (Homo sapiens, UniProt Q8WWM9, T91D). Described as above. The test is classed as binding. The settings on record: SD, n = 3. Summed up:
as §1

A further test deals with V105Y (Homo sapiens, UniProt Q8WWM9, V105Y). Described as above. Particulars: SD, n = 3. It counts as binding. The gist of the method: as §1
For another test, the target named is L108Q (Homo sapiens, UniProt Q8WWM9, L108Q). Described as above. It counts as binding. Particulars: SD, n = 3. Summed up: as §1
For test [12], the target named is T6, K116E. The test is described as above. It counts as binding. Particulars: SD, n = 3. The gist of the method:
as §1
This is another data set of the same source.

Test [13] concerns the target T1, Wild-type Cygb. As to the kind of experiment: UV-Vis difference spectroscopy titration of ferric cytoglobin. It counts as binding. The settings on record: SD, n = 3. Summed up:
(§2)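 Ferric globin (5–15 μM) was titrated with imidazole stocks (1–100 mM) to about 100–15000 μM final. Buffer was 100 mM sodium phosphate, pH 7.4, at 25 °C. UV-Vis difference spectra were taken, and the max–min absorbance difference was plotted against ligand. KD came from a 1:1 quadratic binding fit. At least triplicate, with ≥2 protein batches; mean ± SD.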
This is another data set of the same source.

Test [14] deals with T2, H81A. The description is as above. It counts as binding. Particulars: SD, n = 3. The gist of the method: as §2
This is another data set of the same source.

Test [15] deals with T3, H81Q. Described as above. The test is classed as binding. Particulars: SD, n = 3. Summed up:
as §2
This is another data set of the same source.

Test [16] has as its target T4, H81L. Described as above. It counts as binding. Particulars: SD, n = 3. Summed up:
as §2
This is another data set of the same source.

Test [17] deals with T5, H81W. The test is described as above. The test is classed as binding. Particulars: SD, n = 3. The gist of the method:
as §2
This is another data set of the same source.

The mark [18] stands for this setting: 37°C, 100 mM sodium phosphate, pH 7.4.

T3 sequence (Q8WWM9 whole entry H81Q): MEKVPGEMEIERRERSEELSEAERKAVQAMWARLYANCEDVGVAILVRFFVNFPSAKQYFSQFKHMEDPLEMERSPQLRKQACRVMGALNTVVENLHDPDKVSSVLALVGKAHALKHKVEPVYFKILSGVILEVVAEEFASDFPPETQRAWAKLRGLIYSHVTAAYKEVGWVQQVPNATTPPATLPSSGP
T5 sequence (Q8WWM9 whole entry H81W): as the sequence (Q8WWM9 whole entry H81Q) above, with Q81W counted along it
T4 sequence (Q8WWM9 whole entry H81L): as the sequence (Q8WWM9 whole entry H81Q) above, with Q81L counted along it
T2 sequence (Q8WWM9 whole entry H81A): as the sequence (Q8WWM9 whole entry H81Q) above, with Q81A counted along it
T1 sequence (Q8WWM9 whole entry): as the sequence (Q8WWM9 whole entry H81Q) above, with Q81H counted along it
T6 sequence (Q8WWM9 whole entry K116E): as the sequence (Q8WWM9 whole entry H81Q) above, with Q81H, K116E counted along it
Sequence of V105Y (Q8WWM9 whole entry V105Y): as the sequence (Q8WWM9 whole entry H81Q) above, with Q81H, V105Y counted along it
Sequence of R84E (Q8WWM9 whole entry R84E): as the sequence (Q8WWM9 whole entry H81Q) above, with Q81H, R84E counted along it
Sequence of T91D (Q8WWM9 whole entry T91D): as the sequence (Q8WWM9 whole entry H81Q) above, with Q81H, T91D counted along it
Sequence of L108Q (Q8WWM9 whole entry L108Q): as the sequence (Q8WWM9 whole entry H81Q) above, with Q81H, L108Q counted along it

“Hemoglobin R-State: hemoglobin in the R-state [reference compound]”: the “Nitrite reductase reaction rate constant” value in test [1] (setting [18]) is 6.0^a M^−1s^−1.

One may read the Kd as the constant that tells how readily two partners part at equilibrium. A low value points to higher affinity. `CCCCCCCC(=O)O` [Octanoic acid, octanoic acid, added as sodium octanoate]: the Kd was 1.59 ± 0.74 mM on Wild-type Cygb [2]; 1.52 ± 0.89 mM on H81A [3]; 250 ± 10 µM on H81Q [4]; 950 ± 80 µM at H81L [5]; 140 ± 10 µM on H81W [6]; 185 ± 13 mM at K116E [7].

For the compound `CCCCCCCC/C=C\CCCCCCCC(=O)O` [Oleic acid, oleic acid (18:1 cis-9), added as sodium oleate], the Kd at H81A [8] came out at 24 ± 2 µM; at H81Q [9], 46 ± 8 µM; on H81L [10] it was 36 ± 13 µM; at H81W [11] it was 32 ± 10 µM; at R84E, 170 ± 90 µM; at T91D, 5.7 ± 1.4 µM. Further, the Kd on V105Y was found to be 4.8 ± 3.2 µM; at L108Q, 14 ± 3 µM; at K116E [12], 62 ± 23 µM.

For “Myoglobin F43H/H64A: myoglobin double mutant Phe43(CD1) to His and His64 to Ala [reference compound]”, the “Nitrite reductase reaction rate constant” value in [1] (Mb values determined at 25°C) is 49.8 ± 1.5^c M^−1s^−1.

In the case of “Hemoglobin T-State: hemoglobin in the T-state [reference compound]”, the “Nitrite reductase reaction rate constant” value in [1] (setting [18]) was 0.12^a M^−1s^−1.

Take “Myoglobin Wild-type: wild-type myoglobin [reference compound]”: the “Nitrite reductase reaction rate constant” value in test [1] (Mb values determined at 25°C) is 5.6 ± 0.6^b M^−1s^−1.

Consider `c1c[nH]cn1` [Imidazole, imidazole], for which the Kd at Wild-type Cygb [13] worked out at 820 ± 150 µM; at H81A [14], 10.6 ± 6.2 µM; on H81Q [15], 15.3 ± 11 µM; on H81L [16], 23.5 ± 4.4 µM; on H81W [17], 7.3 ± 0.9 µM.

For “Myoglobin H64A: myoglobin distal histidine His64 to Ala mutant [reference compound]”, the “Nitrite reductase reaction rate constant” value in [1] (Mb values determined at 25°C) is on record as 1.8 ± 0.3^b M^−1s^−1.

Regarding “Myoglobin F43H: myoglobin mutant with histidine instead of Phe43(CD1) [reference compound]”, in test [1] (Mb values determined at 25°C), the “Nitrite reductase reaction rate constant” value is 1.4 ± 0.1^c M^−1s^−1.
